Reference: ChEMBL document CHEMBL4342467, “Discovery of a Novel Dual-Target Inhibitor of ERK1 and ERK5 That Induces Regulated Cell Death to Overcome Compensatory Mechanism in Specific Tumor Types” (J Med Chem, 2020)
Calls of active or inactive are those of the source. The calls are words filed in the database; no cut-off is given here.

Legend:
[1] = test system: MKN-74; test: Cytotoxicity against human MKN74 cells harboring ATG5 siRNA assessed as reduction in cell viability at 0.5 uM by MTT assay; assay type: functional, cell-based
Procedure, shortened: (§1)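 MKN-74 cells transfected with ATG5-specific or negative-control siRNA for the indicated times, then treated with 0.5 μM. Viability read by MTT assay.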

[2] = Effect on Ras/Raf/MEK/ERK signaling in human MKN74 cells assessed as change in MEK1/2 phosphorylation at S217/221 residue at 0.5 uM measured up to 24 hrs by Western blot analysis; assay type: cell-based
Procedure, shortened: (§2)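 MKN-74 cells exposed to 0.5 μM for 0, 6, 12 and 24 h. Ras, Raf, p-MEK1/2, MEK1/2, p-JNK, JNK, p-p38 and p38 immunoblotted, with GAPDH as loading control.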

[3] = Effect on Ras/Raf/MEK/ERK signaling in human MKN74 cells assessed as change in p38 expression at 0.5 uM measured up to 24 hrs by Western blot analysis; assay type: cell-based; procedure, shortened: as §2
[4] = Effect on Ras/Raf/MEK/ERK signaling in human MKN74 cells assessed as change in JNK expression at 0.5 uM measured up to 24 hrs by Western blot analysis; assay type: cell-based; procedure, shortened: as §2
[5] = biological target: Mitogen-activated protein kinase 7 (Homo sapiens) (UniProt Q13164); test: Inhibition of ERK5 in human MKN74 cells harboring ERK1/2 siRNA assessed as reduction in ERK5 phosphorylation at 0.5 uM by Western blot analysis; assay type: cell-based
Sequence of Mitogen-activated protein kinase 7 (Homo sapiens) (Q13164 2-816 limits assumed): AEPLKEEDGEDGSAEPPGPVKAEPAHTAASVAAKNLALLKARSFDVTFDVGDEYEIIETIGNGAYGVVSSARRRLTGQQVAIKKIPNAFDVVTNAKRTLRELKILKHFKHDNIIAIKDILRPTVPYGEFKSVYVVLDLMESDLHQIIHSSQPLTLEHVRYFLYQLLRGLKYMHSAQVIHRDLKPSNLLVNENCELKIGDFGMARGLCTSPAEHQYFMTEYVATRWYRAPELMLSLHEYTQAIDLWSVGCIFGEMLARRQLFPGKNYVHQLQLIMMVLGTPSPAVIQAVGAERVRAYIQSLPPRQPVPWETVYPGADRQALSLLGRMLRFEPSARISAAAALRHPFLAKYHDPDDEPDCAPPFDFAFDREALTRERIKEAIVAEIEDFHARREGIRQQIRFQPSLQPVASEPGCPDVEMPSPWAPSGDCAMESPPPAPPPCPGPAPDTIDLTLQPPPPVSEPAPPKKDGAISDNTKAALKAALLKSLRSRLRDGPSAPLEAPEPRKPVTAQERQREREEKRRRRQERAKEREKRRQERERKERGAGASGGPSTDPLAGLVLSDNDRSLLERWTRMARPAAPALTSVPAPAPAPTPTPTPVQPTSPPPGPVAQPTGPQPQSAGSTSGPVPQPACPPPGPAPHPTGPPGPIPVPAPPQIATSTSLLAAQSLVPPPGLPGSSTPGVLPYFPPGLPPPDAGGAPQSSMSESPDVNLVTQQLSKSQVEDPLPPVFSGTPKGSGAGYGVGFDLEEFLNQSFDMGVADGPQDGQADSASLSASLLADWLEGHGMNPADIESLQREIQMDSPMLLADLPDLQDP
Procedure, shortened: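 MKN-74 cells were transfected with ERK1/2-specific siRNA or negative-control siRNA, then exposed to compound. ERK1/2, p-ERK1/2, ERK5 and p-ERK5 were read by immunoblotting, with GAPDH as loading control.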

[6] = test system: MKN-74; test: Cytotoxicity against human MKN74 cells harboring siRNA assessed as reduction in cell viability at 0.5 uM by MTT assay; assay type: functional, cell-based; procedure, shortened: as §1
[7] = test system: HeLa; test: Antiproliferative activity against human HeLa cells assessed as reduction in cell viability measured after 24 hrs; assay type: functional, cell-based
[8] = test system: Mus musculus; test: In vivo inhibition of ERK1/2 in BALB/c mouse xenografted with human MKN74 cells assessed as reduction in phosphorylated ERK1/2 expression at 50 mg/kg, po administered once daily for 16 days measured post-last dose by immunohistochemical analysis; assay type: functional, organism-based
Procedure, shortened: (§3)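 Tumors excised from control and 50 mg/kg p.o.-treated xenograft mice were immunostained for Ki-67, p-ERK1/2 and p-ERK5. Positive-cell percentage quantified and compared with control.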

[9] = biological target: Mitogen-activated protein kinase 7 (Homo sapiens) (UniProt Q13164); test: Inhibition of ERK5 in human MKN74 cells harboring ERK1/2 siRNA assessed as reduction in ERK5 phosphorylation at 0.5 uM by immunofluorescence assay; assay type: cell-based
Procedure, shortened: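 ERK1/2-specific or negative-control siRNA was transfected into MKN-74 cells for the indicated times, followed by compound at 0.5 μM. p-ERK1/2 and p-ERK5 puncta were detected by immunocytochemistry.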

[10] = test system: MKN-74; test: Antiproliferative activity against human MKN74 cells assessed as reduction in cell viability measured after 24 hrs; assay type: functional, cell-based; conditions: MKN-74, 24 h
[11] = Half life in Sprague-Dawley rat at 10 mg/kg, po by LC-MS analysis; assay type: ADME, organism-based; conditions: in vivo
Procedure, shortened: (§4)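 Rats, two groups of 3; single i.v. dose 1 mg/kg or oral dose 10 mg/kg. Plasma concentration-time profiles used to derive T1/2, Tmax, Cmax, AUC0-t, AUC0-∞ and oral bioavailability. Data from triplicate testing, ± standard deviation.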

[12] = biological target: T1, Mitogen-activated protein kinase; ERK1/ERK2 (Homo sapiens) (UniProt P27361+P28482); test: Inhibition of ERK1/2 in human MKN74 cells harboring siRNA assessed as reduction in ERK1/2 phosphorylation at 0.5 uM by immunofluorescence assay; assay type: cell-based
T1 sequence (P27361 whole entry, looked up): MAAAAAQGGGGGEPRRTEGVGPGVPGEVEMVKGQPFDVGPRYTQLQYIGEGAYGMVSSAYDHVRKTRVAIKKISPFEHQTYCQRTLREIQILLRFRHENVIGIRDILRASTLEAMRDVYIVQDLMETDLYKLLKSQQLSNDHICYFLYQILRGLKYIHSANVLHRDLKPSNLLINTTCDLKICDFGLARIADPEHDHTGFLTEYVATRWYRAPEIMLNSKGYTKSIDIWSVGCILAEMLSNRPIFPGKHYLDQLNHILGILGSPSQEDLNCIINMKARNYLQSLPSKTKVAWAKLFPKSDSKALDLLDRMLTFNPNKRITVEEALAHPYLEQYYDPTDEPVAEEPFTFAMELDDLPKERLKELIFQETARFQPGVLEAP
T1 sequence (P28482 whole entry, looked up): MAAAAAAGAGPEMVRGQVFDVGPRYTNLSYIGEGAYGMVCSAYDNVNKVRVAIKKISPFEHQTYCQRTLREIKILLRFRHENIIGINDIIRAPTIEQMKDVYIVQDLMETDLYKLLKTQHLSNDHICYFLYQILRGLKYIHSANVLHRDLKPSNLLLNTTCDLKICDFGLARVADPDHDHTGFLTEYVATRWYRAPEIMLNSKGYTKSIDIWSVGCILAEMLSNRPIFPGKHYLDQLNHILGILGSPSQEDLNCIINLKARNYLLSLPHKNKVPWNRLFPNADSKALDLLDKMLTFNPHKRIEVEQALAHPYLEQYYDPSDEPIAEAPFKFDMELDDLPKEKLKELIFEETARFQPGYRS
Procedure, shortened: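 MKN-74 cells transfected with ERK1/2-specific or negative-control siRNA for the indicated times, then given 0.5 μM. p-ERK1/2 and p-ERK5 puncta detected by immunocytochemistry.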

[13] = test system: MKN-74; test: Induction of autophagy in human MKN74 cells harboring ATG5 siRNA assessed as increase in LC3-2 expression at 0.5 uM by Western blot analysis; assay type: functional, cell-based
Procedure, shortened: (§5)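 MKN-74 cells transfected with ATG5 or negative-control siRNA for the indicated times, then 0.5 μM. ATG5, LC3 and p62 immunoblotted, with GAPDH loading control.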

[14] = Tmax in Sprague-Dawley rat at 1 mg/kg, iv by LC-MS analysis; assay type: ADME, organism-based; conditions: in vivo
Procedure, shortened: (§6)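 Two groups of rats (3 per group) received a single dose, either 1 mg/kg i.v. or 10 mg/kg p.o. Plasma concentrations were followed to derive Tmax, Cmax, T1/2, AUC and F. Data are from triple testing (± standard deviation).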

[15] = Half life in Sprague-Dawley rat at 1 mg/kg, iv by LC-MS analysis; assay type: ADME, organism-based; conditions: in vivo; procedure, shortened: as §4
[16] = Effect on Ras/Raf/MEK/ERK signaling in human MKN74 cells assessed as change in JNK phosphorylation at Thr183/Tyr185 residue at 0.5 uM measured up to 24 hrs by Western blot analysis; assay type: cell-based; procedure, shortened: as §2
[17] = biological target: Mitogen-activated protein kinase 1 (Homo sapiens) (UniProt P28482); test: Inhibition of wild-type human full length ERK2 (M1 to S360 residues) expressed in bacterial expression system at 1 uM by Kinomescan method relative to control
Sequence of Mitogen-activated protein kinase 1 (Homo sapiens) (P28482 whole entry, the tested form may be a part): as the sequence (P28482 whole entry, looked up) above
Procedure, shortened: (§7)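 KINOMEscan binding assays over a 100-kinase panel, with test compound at 1 μM. Results are given as % inhibition.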

[18] = biological target: Mitogen-activated protein kinase 7 (Homo sapiens) (UniProt Q13164); test: Inhibition of wild-type human partial length ERK5 (M1 to A409 residues) expressed in bacterial expression system at 1 uM by Kinomescan method relative to control; procedure, shortened: as §7
[19] = test system: MKN-74; test: Induction of cytoplasmic vacuolization in human MKN74 cells; assay type: functional, cell-based
[20] = biological target: T1, Mitogen-activated protein kinase; ERK1/ERK2 (Homo sapiens); test: Inhibition of ERK1/2 in human MKN74 cells assessed as reduction in RSK phosphorylation at T359/S363 residue at 0.5 uM measured up to 24 hrs by Western blot analysis; assay type: cell-based
[21] = test system: MKN-74; test: Antitumor activity against human MKN74 cells xenografted in BALB/c mouse assessed as reduction in Ki-67 positive cells at 50 mg/kg, po administered once daily for 16 days measured post-last dose by immunohistochemical analysis; assay type: functional, organism-based; procedure, shortened: as §3
[22] = Tmax in Sprague-Dawley rat at 10 mg/kg, po by LC-MS analysis; assay type: ADME, organism-based; conditions: in vivo; procedure, shortened: as §6
[23] = test system: MKN-74; test: Induction of autophagy in human MKN74 cells harboring ATG5 siRNA assessed as increase in p62 degradation at 0.5 uM by Western blot analysis; assay type: functional, cell-based; procedure, shortened: as §5
[24] = biological target: Mitogen-activated protein kinase 3 (Homo sapiens) (UniProt P27361); test: Inhibition of ERK1 (unknown origin) at 1 uM by Z'-Lyte assay relative to control
Sequence of Mitogen-activated protein kinase 3 (Homo sapiens) (P27361 whole entry): as the sequence (P27361 whole entry, looked up) above

[25] = biological target: Mitogen-activated protein kinase 1 (Homo sapiens) (UniProt P28482); test: Inhibition of ERK2 (unknown origin) at 1 uM by Z'-Lyte assay relative to control
[26] = AUC (0 to t) in Sprague-Dawley rat at 1 mg/kg, iv by LC-MS analysis; assay type: ADME, organism-based; conditions: in vivo; procedure, shortened: as §4

inhibition [5]: Active
IC50 [7]: > 50 µM
inhibition [9]: Active
IC50 [10]: 2550 nM
half-life [11]: 74.4 min
inhibition [12]: Active
Tmax [14]: 4.8 min
half-life [15]: 57 min
inhibition [17]: 91%
inhibition [18]: 87%
inhibition [20]: inactive
Tmax [22]: 45 min
inhibition [24]: 93.5%
inhibition [25]: 92.7%
AUC(0-t) [26]: 1840 ng·h/mL
Structure (SMILES): NC(=O)c1c(NC(=O)c2ccccc2Cl)sc2c1CCN(C(=S)Nc1ccccc1Cl)C2
Activity [1]: inactive
Activity [2]: inactive
Activity [3]: inactive
Activity [4]: inactive
Activity [6]: Active
inhibition [8]: Active
Activity [13]: inactive
Activity [16]: inactive
Activity [19]: Active
Activity [21]: Active
Activity [23]: inactive
